ChEMBL document CHEMBL1131322, “Simultaneous measurement of nineteen binding constants of peptides to vancomycin using affinity capillary electrophoresis-mass spectrometry” (J Med Chem, 1998)
Square brackets hold non-standard residues; d marks the D form. Peptide text beside a SMILES is read from it. * marks the point of attachment. ξ: configuration not given here. Fmoc = O=C(OCC1c2ccccc2-c2ccccc21)*; ξV = CC(C)C(N)C(=O)O

Experiments:
[1] = Binding constant at vancomycin was measured using affinity capillary electrophoresis-MS.
In short: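 Mixture of Fmoc-DXYA (all-D) peptides plus Fmoc-G EOF marker injected together hydrodynamically (10 cm, 10 s) into an uncoated 50 cm capillary. Running buffer was 20 mM Tris-acetate pH 8.1 with 0–100 μM vancomycin, run at 400–500 V/cm. On-line ESI triple-quadrupole MS detected free peptide ions. Kd came from marker-corrected mobility shifts by Scatchard analysis.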

[2] = Binding constant at vancomycin was measured using affinity capillary electrophoresis-UV.
In short: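 Receptor-in-buffer mobility-shift ACE with UV detection was used, running individual ligands. Capillary was 30 cm effective length, 37 cm total length, at 20 kV. Kd was obtained by Scatchard analysis of mobility versus vancomycin concentration.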

| Compound | Kd [1] [µM] | Kd [2] [µM] |
| --- | --- | --- |
| CC[C@@H](C)[C@H](NC(=O)[C@H](CC(=O)O)NC(=O)OCC1c2ccccc2-c2ccccc21)C(=O)N[C@@H](Cc1ccc(O)cc1)C(=O)N[C@@H](C)C(=O)O | 21 | 19 |
| C[C@H](NC(=O)[C@H](Cc1ccc(O)cc1)NC(=O)[C@@H](NC(=O)[C@H](CC(=O)O)NC(=O)OCC1c2ccccc2-c2ccccc21)[C@H](C)O)C(=O)O | 24 | 21 |
| C[C@H](NC(=O)[C@H](Cc1ccc(O)cc1)NC(=O)[C@H](C)NC(=O)[C@H](CC(=O)O)NC(=O)OCC1c2ccccc2-c2ccccc21)C(=O)O (Fmoc-DAYA-OH) | 8.2 | 7.2 |
| C[C@H](NC(=O)[C@H](Cc1ccc(O)cc1)NC(=O)[C@H](CCC(=O)O)NC(=O)[C@H](CC(=O)O)NC(=O)OCC1c2ccccc2-c2ccccc21)C(=O)O (Fmoc-DEYA-OH) | 8.5 | 10 |
| C[C@H](NC(=O)[C@H](Cc1ccc(O)cc1)NC(=O)CNC(=O)[C@H](CC(=O)O)NC(=O)OCC1c2ccccc2-c2ccccc21)C(=O)O (Fmoc-DGYA-OH) | 21 | 18 |
| C[C@H](NC(=O)[C@H](Cc1ccc(O)cc1)NC(=O)[C@H](CCCCN)NC(=O)[C@H](CC(=O)O)NC(=O)OCC1c2ccccc2-c2ccccc21)C(=O)O (Fmoc-DKYA-OH) | 12 | 13 |
| CSCC[C@H](NC(=O)[C@H](CC(=O)O)NC(=O)OCC1c2ccccc2-c2ccccc21)C(=O)N[C@@H](Cc1ccc(O)cc1)C(=O)N[C@@H](C)C(=O)O (Fmoc-DMYA-OH) | 7.6 | 7.1 |
| C[C@H](NC(=O)[C@H](Cc1ccc(O)cc1)NC(=O)[C@@H]1CCCN1C(=O)[C@H](CC(=O)O)NC(=O)OCC1c2ccccc2-c2ccccc21)C(=O)O (Fmoc-DPYA-OH) | 16 | 14 |
| C[C@H](NC(=O)[C@H](Cc1ccc(O)cc1)NC(=O)[C@H](CCCN=C(N)N)NC(=O)[C@H](CC(=O)O)NC(=O)OCC1c2ccccc2-c2ccccc21)C(=O)O (Fmoc-DRYA-OH) | 11 | 13 |
| CC(C)C(NC(=O)[C@H](CC(=O)O)NC(=O)OCC1c2ccccc2-c2ccccc21)C(=O)N[C@@H](Cc1ccc(O)cc1)C(=O)N[C@@H](C)C(=O)O (stereo partly drawn) (Fmoc-D[ξV]YA-OH) | 10 | 12 |

Further lines, results first:

| Kd [1] [µM] | Kd [2] [µM] | Compound |
| --- | --- | --- |
| 6.6 | 7.2 | C[C@H](NC(=O)[C@H](Cc1ccc(O)cc1)NC(=O)[C@H](CC(=O)O)NC(=O)[C@H](CC(=O)O)NC(=O)OCC1c2ccccc2-c2ccccc21)C(=O)O (Fmoc-DDYA-OH) |
| 8.9 | 9.6 | C[C@H](NC(=O)[C@H](Cc1ccc(O)cc1)NC(=O)[C@H](Cc1ccccc1)NC(=O)[C@H](CC(=O)O)NC(=O)OCC1c2ccccc2-c2ccccc21)C(=O)O (Fmoc-DFYA-OH) |
| 8.2 | 7.1 | C[C@H](NC(=O)[C@H](Cc1ccc(O)cc1)NC(=O)[C@H](Cc1c[nH]cn1)NC(=O)[C@H](CC(=O)O)NC(=O)OCC1c2ccccc2-c2ccccc21)C(=O)O (Fmoc-DHYA-OH) |
| 5.1 | 5.6 | CC(C)C[C@H](NC(=O)[C@H](CC(=O)O)NC(=O)OCC1c2ccccc2-c2ccccc21)C(=O)N[C@@H](Cc1ccc(O)cc1)C(=O)N[C@@H](C)C(=O)O (Fmoc-DLYA-OH) |
| 12 | 11 | C[C@H](NC(=O)[C@H](Cc1ccc(O)cc1)NC(=O)[C@H](CC(N)=O)NC(=O)[C@H](CC(=O)O)NC(=O)OCC1c2ccccc2-c2ccccc21)C(=O)O (Fmoc-DNYA-OH) |
| 15 | 14 | C[C@H](NC(=O)[C@H](Cc1ccc(O)cc1)NC(=O)[C@H](CCC(N)=O)NC(=O)[C@H](CC(=O)O)NC(=O)OCC1c2ccccc2-c2ccccc21)C(=O)O (Fmoc-DQYA-OH) |
| 14 | 13 | C[C@H](NC(=O)[C@H](Cc1ccc(O)cc1)NC(=O)[C@H](CO)NC(=O)[C@H](CC(=O)O)NC(=O)OCC1c2ccccc2-c2ccccc21)C(=O)O (Fmoc-DSYA-OH) |
| 12 | 14 | C[C@H](NC(=O)[C@H](Cc1ccc(O)cc1)NC(=O)[C@H](Cc1c[nH]c2ccccc12)NC(=O)[C@H](CC(=O)O)NC(=O)OCC1c2ccccc2-c2ccccc21)C(=O)O (Fmoc-DWYA-OH) |
| 7.4 | 6.8 | C[C@H](NC(=O)[C@H](Cc1ccc(O)cc1)NC(=O)[C@H](Cc1ccc(O)cc1)NC(=O)[C@H](CC(=O)O)NC(=O)OCC1c2ccccc2-c2ccccc21)C(=O)O (Fmoc-DYYA-OH) |
